Results as given in ChEMBL document CHEMBL1123966, “Ring-substituted [1,2-bis(4-hydroxyphenyl)ethylenediamine]dichloroplatinum (II) complexes: compounds with a selective effect on the hormone-dependent mammary carcinoma” (1988).
Where “and” joins values, the source holds several entries; their conditions need not be identical. Identical values can stand only once.

Columns and labels:
[1] = tested on: Mus musculus; experiment: Median tumor weight of MXT (mammary carcinoma) ER+ determined at the end of 6 week therapy at a dose of 12.9 mg/kg; type: functional, organism-based; design: dose 12.9 mg/kg
In short: (§1)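 BDF1 mice with hormone-dependent MXT mammary carcinoma (ER+). Equimolar dosing at 2 × 10⁻⁵ M/kg, given sc in olive oil three times a week (Mon/Wed/Fri) for 6 weeks. Median tumor weight was taken at the end of therapy and compared with controls by the Wilcoxon–Mann–Whitney U test.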

[2] = species: Mus musculus; experiment: (§2) Uterotrophic effect in BDF1 mouse measured as([weight of uterus (mg)/body weight (g)] *100); type: functional
In short: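 Female BDF1 mice carrying MXT ER+ mammary carcinoma were dosed in olive oil, sc, three times a week, for 6 weeks. At the end of therapy, uterotropic effect = [uterus dry weight (mg)/body weight (g)] × 100, given as mean ± SD and as T/C % versus control. Significance was by the U test.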

[3] = Cell growth inhibition MXT-ER+ breast cancer cells at a dose of 12.9 mg/kg; type: functional, organism-based; design: dose 12.9 mg/kg; settings: Mus musculus, Cancer cell lines
In short: (§3)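 Hormone-dependent MXT mammary carcinoma (ER+) model. Equimolar doses (2 × 10⁻⁵ M/kg) were given sc three times weekly (Mon, Wed, Fri) as a solution or suspension in polyethylene glycol 400/H₂O (1:1); some agents were given in olive oil. Median tumor weight was taken at the end of 6 weeks of therapy and given as T/C %. Significance was tested by the Wilcoxon-Mann-Whitney U test.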

[4] = Cell growth inhibition MXT-ER- breast cancer cells at a dose of 12.9 mg/kg; type: functional, organism-based; design: dose 12.9 mg/kg; settings: Mus musculus, Cancer cell lines
In short: (§4)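 Hormone-independent MXT mammary carcinoma (ER−) in mice. Equimolar doses (2 × 10⁻⁵ M/kg) were given sc three times a week (Mon, Wed, Fri) in polyethylene glycol 400/H₂O (1:1), or in olive oil for some agents. Median tumor area was measured at the end of a 2-week therapy and expressed as T/C %.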

[5] = tested on: MDA-MB-231; experiment: Cell growth inhibition in hormone independent MDA-MB-231 breast cancer cells; type: functional, cell-based; settings: Homo sapiens
[6] = tested on: MCF7S; experiment: Cell growth inhibition in hormone dependent MCF 7 breast cancer cells; type: functional, cell-based; settings: Homo sapiens
[7] = tested on: MDA-MB-231; experiment: Incorporation of [3H]- thymidine in hormone independent MDA-MB-231 breast cancer cells; type: functional, cell-based; settings: Homo sapiens
[8] = tested on: MCF7S; experiment: Incorporation of [3H]- thymidine in hormone dependent MCF-7 breast cancer cells; type: functional, cell-based; settings: Homo sapiens
[9] = tested on: Mus musculus; experiment: Uterotrophic effect in BDF1 mouse at a dose of 12.9 mg/kg; type: functional, organism-based; design: dose 12.9 mg/kg; settings: Uterus
In short: (§5)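 Uterus of BDF1 mice in the MXT ER+ study. Equimolar dosing at 2 × 10⁻⁵ M/kg, sc in olive oil three times a week (Mon/Wed/Fri). Uterine response = [uterus dry weight (mg)/body weight (g)] × 100, determined at the end of the 6-week therapy; U test.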

[10] = tested on: Mus musculus; experiment: Median tumor weight of MXT (mammary carcinoma) ER+ determined at the end of 6 week therapy at a dose of 11.3 mg/kg; type: functional, organism-based; design: dose 11.3 mg/kg; in short: as §3
[11] = Cell growth inhibition MXT-ER+ breast cancer cells at a dose of 11.3 mg/kg; type: functional, organism-based; design: dose 11.3 mg/kg; settings: Mus musculus, Cancer cell lines; in short: as §3
[12] = tested on: Mus musculus; experiment: Uterotrophic effect in BDF1 mouse at a dose of 11.3 mg/kg; type: functional, organism-based; design: dose 11.3 mg/kg; settings: Uterus
In short: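 Uterus of BDF1 mice in the MXT ER+ study. Equimolar dosing at 2 × 10⁻⁵ M/kg, sc in PEG 400/H₂O 1:1 three times a week (Mon/Wed/Fri). Uterine response = [uterus dry weight (mg)/body weight (g)] × 100, determined after 6 weeks of therapy; U test.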

[13] = tested on: MDA-MB-231; experiment: Incorporation of [3H]- thymidine into hormone independent MDA-MB-231 breast cancer cells; type: functional, cell-based; settings: Homo sapiens
[14] = Cell growth inhibition MXT-ER- breast cancer cells at a dose of 11.3 mg/kg; type: functional, organism-based; design: dose 11.3 mg/kg; settings: Mus musculus, Cancer cell lines; in short: as §4
[15] = Cell growth inhibition of MXT-ER+ breast cancer cells ata dose of 2 mg/kg; type: functional, organism-based; design: dose 2 mg/kg; settings: Mus musculus; Cancer cell lines; in short: as §3
[16] = tested on: Mus musculus; experiment: Median tumor weight of MXT ER+ determined at the end of 6 week therapy at a dose of 4.2 mg/kg (1.4*10^-5 M/kg); type: functional, organism-based; design: dose 4.2 mg/kg
In short: (§6)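 BDF1 mice bearing MXT mammary carcinoma. Dosing sc in water once per week over a 6-week therapy. Median tumor weight and uterine index ([uterus dry weight (mg)/body weight (g)] × 100) were read at the end of therapy; U test (Wilcoxon, Mann, Whitney).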

[17] = tested on: Mus musculus; experiment: Uterotrophic effect in BDF1 mouse at a dose of 4.2 mg/kg (1.4*10^-5 M/kg); type: functional, organism-based; design: dose 4.2 mg/kg; settings: Uterus; in short: as §6
[18] = species: Mus musculus; experiment: as §2; type: functional, organism-based
[19] = Cell growth inhibition of MXT-ER+ breast cancer cells at a dose of 4.2 mg/kg (1.4*10^-5 M/kg); type: functional, organism-based; design: dose 4.2 mg/kg; settings: Mus musculus, Cancer cell lines
In short: (§7)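 Hormone-dependent MXT mammary carcinoma in BDF₁ mice. Dosing was sc in water as vehicle: 1.4 mg/kg three times a week, and 4.2 mg/kg once per week. Median tumor weight was taken after 6 weeks of therapy and expressed as T/C %. Significance was tested by the Wilcoxon-Mann-Whitney U test.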

[20] = tested on: Mus musculus; experiment: Median tumor weight MXT ER+ determined at the end of 6 week therapy at a dose of 1.4 mg/kg (4.6*10e-6M/kg); type: functional, organism-based; design: dose 1.4 mg/kg; in short: as §7
[21] = tested on: Mus musculus; experiment: Uterotrophic effect in BDF1 mouse ata dose of 2 mg/kg; type: functional, organism-based; design: dose 2 mg/kg; settings: Uterus; in short: as §5
[22] = Cell growth inhibition of MXT-ER- breast cancer cells ata dose of 2 mg/kg; type: functional, organism-based; design: dose 2 mg/kg; settings: Mus musculus; Cancer cell lines; in short: as §4
[23] = tested on: Mus musculus; experiment: Uterotrophic effect in BDF1 mouse at a dose of 1.4 mg/kg (4.6*10e-6M/kg); type: functional, organism-based; design: dose 1.4 mg/kg; settings: Uterus
In short: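 BDF1 mice bearing MXT mammary carcinoma. Dosing sc in water three times a week for 6 weeks. Uterine index = [uterus dry weight (mg)/body weight (g)] × 100 (± SD), read at the end of therapy; U test.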

[24] = Cell growth inhibition of MXT-ER+ breast cancer cells at a dose of 1.4 mg/kg (4.6*10e-6M/kg); type: functional, organism-based; design: dose 1.4 mg/kg; settings: Mus musculus, Cancer cell lines; in short: as §7
[25] = tested on: Mus musculus; experiment: Median tumor weight of MXT ER+ determined at the end of 6 week therapy ata dose of 2 mg/kg; type: functional, organism-based; design: dose 2 mg/kg; in short: as §1

Substance meso-3-PtCl2(2-CF3) has a Med tumor weight [1] of 422 mg, an Effect [2] of 70.9 and a T/C [3] of 78%. The T/C [4] was 72%, the ED50 [5] was 4 µM and the T/C [5] was 46%. For the same substance, the ED50 [6] was 5.1 µM, the T/C [6] was 61% and the ED50 [7] was 3.2 µM. For the same substance, the T/C [7] was 36%, the ED50 [8] was 2200 nM and the T/C [8] was 27%. It also gave a T/C [9] of 100%.
meso-2-PtCl2(2-6-(CH3)2) showed a Med tumor weight [10] of 40 mg, a T/C [11] of 9% and a T/C [12] of 96%. For the same substance, the Effect [2] was 86.6, the ED50 [13] was 2.7 µM and the ED50 [5] was 2.7 µM. It also gave a T/C [5] of 34%, an ED50 [6] of 3.1 µM and a T/C [6] of 17%. For the same substance, the T/C [7] was 28%, the ED50 [8] was 900 nM and the T/C [8] was 4%. For the same substance, the T/C [14] was 63%.
Substance CISPLATIN has a T/C [15] of 3%, an Effect [2] of 95 and a Med tumor weight [16] of 222 mg. The ED50 [13] was 0.32 µM, the T/C [17] was 118% and the ED50 [5] was 0.24 µM. For the same substance, the T/C [5] was 26%, the Utreotropic effect [18] was 96 and 100 and the ED50 [6] was 0.44 µM. For the same substance, the T/C [6] was 11%, the T/C [19] was 44% and the Med tumor weight [20] was 15 mg. For the same substance, the T/C [7] was 17%, the ED50 [8] was 110 nM and the T/C [8] was 1%. It also gave a T/C [21] of 114%, a T/C [22] of 15% and a T/C [23] of 114%. For the same substance, the T/C [24] was 3% and the Med tumor weight [25] was 15 mg.
